According to ChEMBL document CHEMBL4400507, “Discovery of Novel Transient Receptor Potential Vanilloid 4 (TRPV4) Agonists as Regulators of Chondrogenic Differentiation: Identification of Quinazolin-4(3 H)-ones and in Vivo Studies on a Surgically Induced Rat Model of Osteoarthritis” (J Med Chem, 2019):
Converted amounts (≈) assume the structure as drawn. The source made the active and inactive calls. The rule behind the calls is not given here.

Columns and labels:
[1] = molecular target: T1, Transient receptor potential cation channel subfamily V member 4 (Homo sapiens, UniProt Q9HBA0); assay: Agonist activity at recombinant human TRPV4 expressed in HEK293 cells assessed as increase in intracellular calcium level after 30 mins by Fura-2 AM/Pluronic F-127 probe based fluorescence assay; type: cell-based
Outline: (§1)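 HEK293 cells transiently expressing human TRPV4 were loaded with 5 µM Fura-2 AM plus 0.2% Pluronic F-127 for 30 min at 37 °C in HEPES buffer (pH 7.4, 1.8 mM CaCl2, 0.1% BSA). They were then washed and resuspended. Intracellular Ca2+ was read by Fura-2 ratio imaging (excitation 340/380 nm, emission 510 nm).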

[2] = molecular target: Transient receptor potential cation channel subfamily V member 1 (Homo sapiens) (UniProt Q8NER1); assay: Agonist activity at human TRPV1 assessed as increase in intracellular calcium level at 10 uM relative to control; type: cell-based
[3] = Solubility of the compound in saline; type: physicochemical
[4] = molecular target: T1, Transient receptor potential cation channel subfamily V member 4; assay: Agonist activity at recombinant human TRPV4 expressed in […] cells by SOX9 luciferase reporter gene assay; type: cell-based
Outline: (§2)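 ATDC5 cells stably carrying a SOX9 reporter gene construct and human TRPV4 (pcDNA3.1) were seeded at 2.0 × 10^4 cells/well and treated with compound. Luciferase luminescence was measured the next day.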

Rattus norvegicus [5] = assay: Induction of SOX9 mRNA expression in Sprague-Dawley rat model of medial meniscal tear-induced osteoarthritis at 5 to 10 uM administered intra-articularly into operated knee twice per week for 3 consecutive weeks measured after 21 days by RT-qPCR analysis; type: functional, organism-based
Homo sapiens [6] = species on record: Homo sapiens; assay: Induction of chondrogenesis in normal human articular chondrocytes at 62.5 nM preincubated for 30 mins followed by medium replacement and measured after 3 days by Alcian blue-staining based assay; type: functional, cell-based
Outline: (§3)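 Normal human articular chondrocytes were stimulated with agonist for 30 min, then the medium was replaced. After 3 days' culture, cells were fixed in 95% methanol and stained overnight with 0.1% Alcian blue 8GS in 0.1 N HCl. Dye was extracted with 6 M guanidine-HCl for 2 h at room temperature and read at OD 600 nm.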

Rattus norvegicus [7] = assay: Anti-osteoarthritis activity in Sprague-Dawley rat model of medial meniscal tear-induced osteoarthritis assessed as reduction in erosion of tibial plateau cartilage at 5 to 10 uM administered intra-articularly into operated knee twice per week for 3 consecutive weeks and measured at week 4; type: functional, organism-based
Outline: (§4)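 Male Sprague-Dawley rats, 8 weeks old. Medial meniscus cut through to mimic a complete tear. One week after surgery, rats were grouped by body weight: sham, MT vehicle, 5 μM, 10 μM. 50 µL saline or drug was injected intra-articularly into the operated knee twice weekly for 3 weeks, and knees were harvested at week 4. Sections of 5 μm were stained with safranin-O/Fast Green, and damaged width on the medial tibial plateau was measured by micrometer. Analysis by Dunnett's test; n = 5–15 per group.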

Rattus norvegicus [8] = assay: Induction of aggrecan mRNA expression in Sprague-Dawley rat model of medial meniscal tear-induced osteoarthritis at 5 to 10 uM administered intra-articularly into operated knee twice per week for 3 consecutive weeks measured after 21 days by RT-qPCR analysis; type: functional, organism-based
Rattus norvegicus [9] = assay: Anti-osteoarthritis activity in Sprague-Dawley rat model of medial meniscal tear-induced osteoarthritis assessed as decrease in length of damage area at 5 to 10 uM administered intra-articularly into operated knee twice per week for 3 consecutive weeks and measured at week 4; type: functional, organism-based; outline: as §4
Rattus norvegicus [10] = assay: Bone anabolic effect in Sprague-Dawley rat model of medial meniscal tear-induced osteoarthritis assessed as induction of new extracellular matrix generation at 10 uM administered intra-articularly into operated knee twice per week for 3 consecutive weeks and measured at week 4 by safranin-O/Fast Green staining-based microscopic analysis; type: functional, organism-based
Homo sapiens [11] = species on record: Homo sapiens; assay: Induction of chondrogenesis in normal human articular chondrocytes at 62.5 to 1000 nM preincubated for 30 mins followed by medium replacement and measured after 3 days by Alcian blue-staining based assay; type: functional, cell-based
Outline: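 Normal human articular chondrocytes were exposed to agonist for 30 min, then the medium was replaced and the cells cultured 3 days. They were fixed in 95% methanol and stained overnight with 0.1% Alcian blue in 0.1 N HCl. Dye was extracted with 6 M guanidine-HCl for 2 h at room temperature, and OD was read at 600 nm.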

[12] = Toxicity in Sprague-Dawley rat model of medial meniscal tear-induced osteoarthritis assessed as death at 5 to 10 uM administered intra-articularly into operated knee twice per week for 3 consecutive weeks and measured at week 4; conditions: in vivo, other
Outline: (§5)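 Eight-week-old male SD rats, housed singly, had the medial meniscus cut. One week later they were grouped by body weight. The operated knee received 50 µL saline or 0, 5 or 10 µM solution intra-articularly twice weekly for 3 weeks, starting 1 week post-surgery. Deaths and systemic signs were checked by gross visual inspection, and final body weights were recorded. Rats were euthanized at week 4.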

[13] = Drug level in rat synovial fluid lavage dosed directly in to knee joints and measured after 30 mins by LC-MS method; type: ADME, organism-based; conditions: in vivo, other, 0.5 h
Outline: (§6)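 Normal rats received an intra-articular knee injection. After euthanasia the joint was washed with saline and the synovial fluid lavage collected. Compound was quantified by LC-MS/MS and converted to joint concentration using the ratio of total protein in the lavage. Quantitation limits were 0.3–1 nmol/L.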

[14] = Toxicity in Sprague-Dawley rat model of medial meniscal tear-induced osteoarthritis assessed as effect on body weight at 5 to 10 uM administered intra-articularly into operated knee twice per week for 3 consecutive weeks and measured at week 4; conditions: in vivo, other; outline: as §5
[15] = Drug level in rat synovial fluid lavage dosed directly in to knee joints and measured within 30 mins by LC-MS method; type: ADME, organism-based; conditions: in vivo, other, 0.5 h; outline: as §6
[16] = Systemic toxicity in Sprague-Dawley rat model of medial meniscal tear-induced osteoarthritis at 5 to 10 uM administered intra-articularly into operated knee twice per week for 3 consecutive weeks and measured at week 4; conditions: in vivo, other; outline: as §5
Homo sapiens [17] = species on record: Homo sapiens; assay: Induction of chondrogenesis in normal human articular chondrocytes at 500 nM preincubated for 30 mins followed by medium replacement and measured after 3 days by Alcian blue-staining based assay; type: functional, cell-based; outline: as §3
Homo sapiens [18] = species on record: Homo sapiens; assay: Induction of chondrogenesis in normal human articular chondrocytes at <500 nM preincubated for 30 mins followed by medium replacement and measured after 3 days by Alcian blue-staining based assay; type: functional, cell-based; outline: as §3
[19] = molecular target: T1, Transient receptor potential cation channel subfamily V member 4; assay: Agonist activity at recombinant human TRPV4 expressed in […] cells at 10 uM by SOX9 luciferase reporter gene assay; type: cell-based; outline: as §2
[20] = molecular target: T1, Transient receptor potential cation channel subfamily V member 4; assay: Agonist activity at recombinant human TRPV4 expressed in HEK293 cells assessed as increase in intracellular calcium level at 10 uM after 30 mins by Fura-2 AM/Pluronic F-127 probe based fluorescence assay relative to control; type: cell-based; outline: as §1
[21] = Protein binding in plasma (unknown origin); type: ADME, cell-free
HL-60 = assay: Cytotoxicity against human HL60 cells assessed as reduction in cell viability; type: cell-based
Outline: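 HL-60 cell viability measured with an ATP-based assay.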

[22] = Genotoxicity in Salmonella typhimurium by Ames test; type: toxicity; conditions: salmonella enterica subsp. enterica serovar typhimurium

Transient receptor potential cation channel subfamily V member 1 (Homo sapiens), sequence (Q8NER1 whole entry): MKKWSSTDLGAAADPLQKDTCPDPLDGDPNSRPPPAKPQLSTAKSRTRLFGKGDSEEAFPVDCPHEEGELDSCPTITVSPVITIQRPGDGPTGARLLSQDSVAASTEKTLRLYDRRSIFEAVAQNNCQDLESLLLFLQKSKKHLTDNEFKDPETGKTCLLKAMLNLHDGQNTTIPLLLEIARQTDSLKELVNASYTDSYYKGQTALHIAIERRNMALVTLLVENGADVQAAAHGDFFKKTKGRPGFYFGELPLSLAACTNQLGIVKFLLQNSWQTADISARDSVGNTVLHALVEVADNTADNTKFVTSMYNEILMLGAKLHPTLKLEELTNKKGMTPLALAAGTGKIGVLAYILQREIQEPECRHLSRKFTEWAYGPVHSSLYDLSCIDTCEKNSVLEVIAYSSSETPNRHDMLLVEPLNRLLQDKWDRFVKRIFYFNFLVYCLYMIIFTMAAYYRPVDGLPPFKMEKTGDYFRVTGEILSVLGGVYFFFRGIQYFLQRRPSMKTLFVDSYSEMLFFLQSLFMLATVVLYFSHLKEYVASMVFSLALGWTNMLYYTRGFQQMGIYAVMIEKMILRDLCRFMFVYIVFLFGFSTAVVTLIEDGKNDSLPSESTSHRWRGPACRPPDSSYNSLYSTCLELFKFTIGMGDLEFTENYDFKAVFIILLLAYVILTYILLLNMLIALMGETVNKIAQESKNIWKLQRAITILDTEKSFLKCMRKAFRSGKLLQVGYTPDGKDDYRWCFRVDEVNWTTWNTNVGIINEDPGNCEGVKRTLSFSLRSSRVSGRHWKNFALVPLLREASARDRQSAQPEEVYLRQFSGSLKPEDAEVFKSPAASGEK
T1 sequence (Q9HBA0 whole entry): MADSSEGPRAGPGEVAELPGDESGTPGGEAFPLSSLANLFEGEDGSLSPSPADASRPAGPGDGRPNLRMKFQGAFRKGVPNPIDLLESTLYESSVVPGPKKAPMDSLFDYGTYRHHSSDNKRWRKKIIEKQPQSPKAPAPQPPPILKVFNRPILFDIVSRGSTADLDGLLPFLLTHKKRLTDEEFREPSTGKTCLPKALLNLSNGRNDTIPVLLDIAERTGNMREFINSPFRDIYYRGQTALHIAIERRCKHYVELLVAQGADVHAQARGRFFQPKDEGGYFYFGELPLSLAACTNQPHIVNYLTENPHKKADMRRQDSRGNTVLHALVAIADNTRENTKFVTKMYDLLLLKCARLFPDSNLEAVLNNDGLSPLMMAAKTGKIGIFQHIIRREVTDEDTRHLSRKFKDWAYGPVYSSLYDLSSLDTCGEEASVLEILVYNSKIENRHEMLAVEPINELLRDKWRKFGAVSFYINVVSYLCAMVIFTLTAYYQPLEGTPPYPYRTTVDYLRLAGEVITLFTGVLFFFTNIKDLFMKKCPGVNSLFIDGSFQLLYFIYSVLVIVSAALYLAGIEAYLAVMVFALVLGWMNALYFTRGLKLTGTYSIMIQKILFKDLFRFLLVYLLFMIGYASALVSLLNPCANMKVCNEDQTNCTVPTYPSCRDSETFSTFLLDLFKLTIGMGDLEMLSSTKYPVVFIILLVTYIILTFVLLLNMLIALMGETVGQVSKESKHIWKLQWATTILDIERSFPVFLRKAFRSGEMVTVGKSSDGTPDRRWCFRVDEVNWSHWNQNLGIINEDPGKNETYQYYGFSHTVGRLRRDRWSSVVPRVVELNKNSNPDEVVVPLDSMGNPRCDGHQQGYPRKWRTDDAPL

SMILES	EC50 [1]	ECmax [4]	Activity [19]	other results
CN1CCN(c2nc3c(F)cccc3c(=O)n2-c2ccc(Oc3ccccc3)cc2)CC1	0.125 µM	39 nM	–	Activity [2]: 0.6%; solubility [3]: 745 µg/mL (≈ 1730 µM)
CN1CCN(c2nc3ccc(F)cc3c(=O)n2-c2ccc(OC(F)(F)F)cc2)CC1	2.06 µM	2500 nM	–	Activity [2]: 5%
CN1CCN(c2nc3c(F)cccc3c(=O)n2-c2ccc(Oc3ccc(F)cc3)cc2)CC1 [listing 1 of 2 here]	–	20 nM	–	Activity (Rattus norvegicus [5]): Dose-dependent effect; Activity (Homo sapiens [6]): Active; Activity (Rattus norvegicus [7]): Dose-dependent effect; Activity [2]: 0.6%; Activity (Rattus norvegicus [8]): Dose-dependent effect; Activity (Rattus norvegicus [9]): Dose-dependent effect; Activity (Rattus norvegicus [10]): Active; Activity (Homo sapiens [11]): Active
CN1CCN(c2nc3c(F)cccc3c(=O)n2-c2ccc(Oc3ccc(F)cc3)cc2)CC1.Cl	–	–	–	Activity [12]: Non-Toxic; Drug uptake [13]: Not Active; Activity [14]: Non-Toxic; Drug uptake [15]: Active; Activity [16]: Non-Toxic
CC(C)C[C@H](NC(=O)c1cc2ccccc2s1)C(=O)NCCCN(C)S(=O)(=O)c1ccc(Cl)cc1Cl	0.74 µM	312 nM	–	Activity (Homo sapiens [17]): Active; solubility [3]: 3.6 µg/mL (≈ 6.31 µM); Activity (Homo sapiens [18]): inactive
CCOC(=O)c1ccc(-n2c(N3CCN(C)CC3)nc3c(Cl)cccc3c2=O)cc1	–	–	29.4%	–
Cc1ccccc1-n1c(N2CCN(C)CC2)nc2c(Cl)cccc2c1=O	–	–	0.4%	–
COc1ccc(-n2c(N3CCN(C)CC3)nc3ccccc3c2=O)cc1	–	–	13.2%	–
COc1ccc(-n2c(N(C)CCN(C)C)nc3cc(F)ccc3c2=O)cc1	–	–	0%	–
CN1CCN(c2nc3cc(F)ccc3c(=O)n2-c2ccc(OC(F)(F)F)cc2)CC1	0.663 µM	625 nM	–	Activity [2]: 6.2%
CCOC(=O)c1ccc(-n2c(N3CCN(C)CC3)nc3c(F)cccc3c2=O)cc1	0.92 µM	625 nM	–	–
COc1ccc(-n2c(N3CCNCC3)nc3cc(F)ccc3c2=O)cc1	–	–	1.8%	–
CC(C)[C@H]1CN(c2nc3cc(F)ccc3c(=O)n2-c2ccc(C(F)(F)F)cc2)CCN1C	> 30 µM	5000 nM	–	–
CC(C)C[C@H]1CN(c2nc3cc(F)ccc3c(=O)n2-c2ccc(C(F)(F)F)cc2)CCN1C	–	–	0.9%	–
CCOC(=O)c1ccc(-n2c(N3CCN(C)CC3)nc3c(Br)cccc3c2=O)cc1	–	–	7.8%	–
CC(C)C[C@H](NC(=O)c1cc2ccccc2s1)C(=O)N1CCN(C(=O)[C@H](CO)NS(=O)(=O)c2ccc(Cl)cc2Cl)CC1	0.049 µM	–	–	–
COc1ccc(-n2c(N3CCN(C)CC3)nc3cc(F)ccc3c2=O)cc1	4.7 µM	5000 nM	42.2%	–
CN1CCN(c2nc3cc(F)ccc3c(=O)n2-c2ccc(C(F)(F)F)cc2)CC12CC2	–	–	1.2%	–

SMILES	EC50 [1]	ECmax [4]	Activity [19]	other results
CN1CCN(c2nc3cc(F)ccc3c(=O)n2-c2ccc(C(F)(F)F)cc2)CC1=O	–	–	1.8%	–
Cc1ccc(-n2c(N3CCN(C)CC3)nc3c(Cl)cccc3c2=O)cc1	–	–	9%	–
CN1CCN(c2nc3cc(F)ccc3c(=O)n2-c2ccc(C(F)(F)F)cc2)CC1(C)C	> 30 µM	10000 nM	5%	–
CC(C)c1ccc(-n2c(N3CCN(C)CC3)nc3c(F)cccc3c2=O)cc1	0.91 µM	2500 nM	–	–
CN1CCN(c2nc3c(F)cccc3c(=O)n2-c2ccc(C(F)(F)F)cc2)CC1	1.44 µM	2500 nM	–	–
CN1CCN(c2nc3c(F)cccc3c(=O)n2-c2ccc(Cc3ccccc3)cc2)CC1	0.67 µM	312 nM	–	Activity [2]: 1.5%; solubility [3]: 553 µg/mL (≈ 1290 µM)
CN1CCN(c2nc3c(F)cccc3c(=O)n2-c2ccc(SC(F)(F)F)cc2)CC1	0.2 µM	156 nM	–	Activity [2]: 3.1%; solubility [3]: 952 µg/mL (≈ 2170 µM); Activity (Homo sapiens [11]): Active
CN1CCN(c2nc3c(Cl)cccc3c(=O)n2-c2ccc(Cl)cc2)CC1	–	–	19.9%	ECmax [20]: 19%
CCOC(=O)c1ccc(-n2c(N3CCC(N(C)C)C3)nc3c(F)cccc3c2=O)cc1 (stereo not drawn)	–	–	2.2%	–
CN1CCN(c2nc3c(F)cccc3c(=O)n2-c2ccc(OC3CCOCC3)cc2)CC1	0.87 µM	2500 nM	–	fraction unbound [21]: 0.297; Activity [2]: 8.7%; solubility [3]: 1110 µg/mL (≈ 2520 µM)
CCOC(=O)c1ccc(-n2c(N3CCN(C(C)C)CC3)nc3c(F)cccc3c2=O)cc1	–	–	1.9%	–
CN1CCN(c2nc3cccc(F)c3c(=O)n2-c2ccc(OC(F)(F)F)cc2)CC1	1.18 µM	1250 nM	–	Activity [2]: 3.7%
CCN1CCN(c2nc3cc(F)ccc3c(=O)n2-c2ccc(OC)cc2)CC1	12.2 µM	–	41%	–
COc1cccc2c(=O)n(-c3ccc(C)cc3)c(N3CCN(C)CC3)nc12	–	–	1.3%	–
CN1CCN(c2nc3c(F)cccc3c(=O)n2-c2ccc(Oc3ccc(F)cc3)cc2)CC1 [listing 2 of 2 here]	0.06 µM	–	–	Activity (HL-60): Non-Toxic; Activity [22]: Non-Toxic; solubility [3]: 743 µg/mL (≈ 1660 µM)
CCOC(=O)c1ccc(-n2c(N(C)C3CCN(C)C3)nc3c(F)cccc3c2=O)cc1 (stereo not drawn)	–	–	0.3%	–
CN1CCN(c2nc3c(F)cccc3c(=O)n2-c2ccc(OC(F)(F)F)cc2)CC1	0.28 µM	625 nM	–	Activity [2]: 2.2%; solubility [3]: 951 µg/mL (≈ 2250 µM)
Cc1cccc(-n2c(N3CCN(C)CC3)nc3c(Cl)cccc3c2=O)c1	–	–	1.5%	–
